Test results as given in paper PMC4750707 (Antimicrobial Agents and Chemotherapy, 2016).
Converted amounts (≈) assume the structure as drawn.

Columns and labels:
H. influenzae = test: Broth microdilution MIC; assay type: cell-based; settings: Haemophilus influenzae
Procedure, shortened: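 MICs by CLSI broth microdilution in cation-adjusted Mueller-Hinton broth. Strains grown in BHI broth at 35°C: E. coli K-12, P. aeruginosa 1771 and S. aureus ATCC 29213. H. influenzae Rd grown in BHI with Haemophilus test medium supplement (hemin and β-NAD, 15 μg/ml each).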

S. pneumoniae = test: Broth microdilution MIC; assay type: cell-based; settings: Streptococcus pneumoniae
Procedure, shortened: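 MICs by CLSI broth microdilution in cation-adjusted Mueller-Hinton broth plus 2.5% lysed horse blood. S. pneumoniae R6 grown on blood agar at 37°C under 5% CO2.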

H. influenzae PBP1a = H. influenzae PBP1a (Haemophilus influenzae, UniProt P31776); test: PBP competition assay with Bocillin FL; assay type: binding
Chain of H. influenzae PBP1a (P31776 whole entry): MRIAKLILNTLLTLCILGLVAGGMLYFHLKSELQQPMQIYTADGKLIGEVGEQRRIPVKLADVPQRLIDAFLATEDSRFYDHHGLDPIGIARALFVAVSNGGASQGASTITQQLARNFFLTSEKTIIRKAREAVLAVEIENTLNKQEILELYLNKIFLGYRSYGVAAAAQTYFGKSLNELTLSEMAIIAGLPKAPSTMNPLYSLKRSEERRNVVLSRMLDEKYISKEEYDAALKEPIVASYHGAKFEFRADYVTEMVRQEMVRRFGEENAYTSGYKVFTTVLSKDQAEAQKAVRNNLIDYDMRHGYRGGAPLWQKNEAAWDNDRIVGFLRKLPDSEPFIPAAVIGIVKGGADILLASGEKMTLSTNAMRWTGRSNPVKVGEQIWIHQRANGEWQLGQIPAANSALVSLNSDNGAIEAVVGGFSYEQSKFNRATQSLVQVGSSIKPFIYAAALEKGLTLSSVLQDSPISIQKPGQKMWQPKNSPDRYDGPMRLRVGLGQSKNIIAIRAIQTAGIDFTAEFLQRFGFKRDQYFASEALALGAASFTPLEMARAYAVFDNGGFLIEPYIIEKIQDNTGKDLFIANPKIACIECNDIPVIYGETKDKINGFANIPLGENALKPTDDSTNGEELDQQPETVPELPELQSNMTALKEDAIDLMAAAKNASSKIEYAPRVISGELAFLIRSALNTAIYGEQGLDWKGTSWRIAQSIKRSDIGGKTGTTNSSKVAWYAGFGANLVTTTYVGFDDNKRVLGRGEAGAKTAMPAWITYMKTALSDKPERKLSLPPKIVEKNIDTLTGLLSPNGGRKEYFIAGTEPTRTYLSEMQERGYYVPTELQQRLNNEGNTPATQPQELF
Procedure, shortened: (§1)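 H. influenzae Rd grown in supplemented BHI at 35°C (A600 0.6–0.7). Cells in KPN buffer (20 mM K-phosphate, 140 mM NaCl, pH 7.5), lysozyme-treated 30 min, French-pressed; membranes at 150,000 × g. Used 100–120 μg membrane protein. Test compound 10 min at 30°C, then Bocillin FL 100 μM final for 20 min. Gel fluorescence band volumes; IC50 from three assays of six concentrations.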

H. influenzae PBP1b = H. influenzae PBP1b (Haemophilus influenzae, UniProt P45345); test: PBP competition assay with Bocillin FL; assay type: binding
Chain of H. influenzae PBP1b (P45345 whole entry): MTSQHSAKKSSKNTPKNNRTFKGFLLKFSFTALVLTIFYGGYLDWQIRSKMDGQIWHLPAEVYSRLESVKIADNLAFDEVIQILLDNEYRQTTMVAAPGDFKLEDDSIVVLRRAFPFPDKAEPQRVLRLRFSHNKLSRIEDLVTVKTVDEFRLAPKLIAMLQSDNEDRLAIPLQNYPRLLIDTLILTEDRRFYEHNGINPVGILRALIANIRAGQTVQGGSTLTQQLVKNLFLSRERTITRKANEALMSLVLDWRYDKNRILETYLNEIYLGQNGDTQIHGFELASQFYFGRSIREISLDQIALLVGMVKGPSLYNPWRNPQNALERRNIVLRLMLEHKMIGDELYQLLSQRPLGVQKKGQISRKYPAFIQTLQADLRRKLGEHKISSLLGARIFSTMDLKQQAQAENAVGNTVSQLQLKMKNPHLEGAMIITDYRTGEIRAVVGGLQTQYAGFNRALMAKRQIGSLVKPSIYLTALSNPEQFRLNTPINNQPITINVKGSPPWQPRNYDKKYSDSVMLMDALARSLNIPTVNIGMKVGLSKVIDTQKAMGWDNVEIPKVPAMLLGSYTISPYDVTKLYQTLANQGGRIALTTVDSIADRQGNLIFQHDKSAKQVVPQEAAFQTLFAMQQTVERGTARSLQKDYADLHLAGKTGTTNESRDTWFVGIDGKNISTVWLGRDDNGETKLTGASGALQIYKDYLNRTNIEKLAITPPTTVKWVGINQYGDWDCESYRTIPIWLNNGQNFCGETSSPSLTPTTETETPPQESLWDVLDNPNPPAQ
Procedure, shortened: as §1

H. influenzae PBP2 = H. influenzae PBP2 (Haemophilus influenzae, UniProt P44469); test: PBP competition assay with Bocillin FL; assay type: binding
Chain of H. influenzae PBP2 (P44469 whole entry): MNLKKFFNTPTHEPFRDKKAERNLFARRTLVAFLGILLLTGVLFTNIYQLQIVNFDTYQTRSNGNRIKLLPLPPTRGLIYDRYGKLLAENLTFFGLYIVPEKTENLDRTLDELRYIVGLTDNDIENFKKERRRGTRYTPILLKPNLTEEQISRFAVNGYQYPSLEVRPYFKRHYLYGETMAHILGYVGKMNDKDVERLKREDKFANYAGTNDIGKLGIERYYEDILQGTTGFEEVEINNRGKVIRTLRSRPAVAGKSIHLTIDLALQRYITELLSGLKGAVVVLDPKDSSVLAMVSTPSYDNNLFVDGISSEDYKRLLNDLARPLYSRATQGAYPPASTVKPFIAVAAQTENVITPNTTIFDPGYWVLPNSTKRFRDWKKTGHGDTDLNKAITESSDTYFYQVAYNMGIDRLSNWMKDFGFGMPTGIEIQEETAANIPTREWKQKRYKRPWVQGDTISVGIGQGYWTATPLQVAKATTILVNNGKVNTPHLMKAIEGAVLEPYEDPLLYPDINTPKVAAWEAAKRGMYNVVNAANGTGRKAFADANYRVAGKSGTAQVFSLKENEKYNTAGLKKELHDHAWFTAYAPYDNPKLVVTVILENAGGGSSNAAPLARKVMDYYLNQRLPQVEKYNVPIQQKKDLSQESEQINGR
Procedure, shortened: as §1

H. influenzae PBP3a/b = H. influenzae PBP3a/b (Haemophilus influenzae, UniProt P45059); test: PBP competition assay with Bocillin FL; assay type: binding
Chain of H. influenzae PBP3a/b (P45059 66-580 limits assumed): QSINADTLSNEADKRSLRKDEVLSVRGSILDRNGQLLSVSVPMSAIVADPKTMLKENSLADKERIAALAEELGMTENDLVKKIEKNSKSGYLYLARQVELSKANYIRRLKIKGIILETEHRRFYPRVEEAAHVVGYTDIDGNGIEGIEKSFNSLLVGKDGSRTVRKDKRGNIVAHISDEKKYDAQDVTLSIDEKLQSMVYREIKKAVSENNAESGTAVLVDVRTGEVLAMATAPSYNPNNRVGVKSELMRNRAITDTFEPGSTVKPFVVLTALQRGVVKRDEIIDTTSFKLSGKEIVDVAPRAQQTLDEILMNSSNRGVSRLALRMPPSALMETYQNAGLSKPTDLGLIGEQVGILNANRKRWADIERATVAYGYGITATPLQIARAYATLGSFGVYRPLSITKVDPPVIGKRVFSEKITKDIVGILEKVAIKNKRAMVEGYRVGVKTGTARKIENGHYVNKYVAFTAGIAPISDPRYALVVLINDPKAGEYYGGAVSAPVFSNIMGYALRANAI
Procedure, shortened: as §1

H. influenzae PBP4 = H. influenzae PBP4 (Haemophilus influenzae, UniProt P45161); test: PBP competition assay with Bocillin FL; assay type: binding
Chain of H. influenzae PBP4 (P45161 27-479): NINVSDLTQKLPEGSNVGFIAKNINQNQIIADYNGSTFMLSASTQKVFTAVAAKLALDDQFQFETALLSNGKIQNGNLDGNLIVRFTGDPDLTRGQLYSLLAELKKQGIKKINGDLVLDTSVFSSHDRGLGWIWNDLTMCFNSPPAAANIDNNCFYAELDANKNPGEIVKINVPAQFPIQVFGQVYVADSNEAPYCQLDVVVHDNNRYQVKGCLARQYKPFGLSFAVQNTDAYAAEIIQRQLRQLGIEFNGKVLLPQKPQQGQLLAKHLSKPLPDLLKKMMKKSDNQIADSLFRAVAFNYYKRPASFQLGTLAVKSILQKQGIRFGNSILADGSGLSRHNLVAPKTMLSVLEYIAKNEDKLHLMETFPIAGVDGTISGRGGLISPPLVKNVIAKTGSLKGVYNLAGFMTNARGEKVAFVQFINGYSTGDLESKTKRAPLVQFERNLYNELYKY
Procedure, shortened: as §1

H. influenzae PBP5 = H. influenzae PBP5 (Haemophilus influenzae, UniProt P44466); test: PBP competition assay with Bocillin FL; assay type: binding
Chain of H. influenzae PBP5 (P44466 19-393): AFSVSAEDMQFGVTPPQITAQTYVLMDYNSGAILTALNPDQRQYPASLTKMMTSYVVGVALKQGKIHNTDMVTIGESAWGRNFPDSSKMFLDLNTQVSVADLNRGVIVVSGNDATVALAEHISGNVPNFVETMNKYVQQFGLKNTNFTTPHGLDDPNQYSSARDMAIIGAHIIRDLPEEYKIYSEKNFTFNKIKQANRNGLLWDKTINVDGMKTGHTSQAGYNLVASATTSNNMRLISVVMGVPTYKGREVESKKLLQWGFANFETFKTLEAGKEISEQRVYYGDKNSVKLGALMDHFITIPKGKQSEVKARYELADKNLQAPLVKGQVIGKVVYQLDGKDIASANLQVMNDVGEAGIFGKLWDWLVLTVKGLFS
Procedure, shortened: as §1

S. pneumoniae PBP1a/b = test: PBP competition assay with Bocillin FL; assay type: binding, Streptococcus pneumoniae; settings: S. pneumoniae R6 membranes; Bocillin FL 100 μM
Procedure, shortened: (§2)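 S. pneumoniae R6 was grown on blood agar at 37°C under 5% CO2, then in BHI with agitation to A600 ~1.0. Cells in KPN buffer pH 7.5 were lysozyme-treated and French-pressed; membranes (30–40 μg protein) were used. Test compound 10 min at 30°C, then Bocillin FL 100 μM final for 20 min. SDS-PAGE fluorescence; IC50 from three assays of six concentrations.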

S. pneumoniae PBP2X = S. pneumoniae PBP2X (Streptococcus pneumoniae, UniProt P59676); test: PBP competition assay with Bocillin FL; assay type: binding
Chain of S. pneumoniae PBP2X (P59676 whole entry): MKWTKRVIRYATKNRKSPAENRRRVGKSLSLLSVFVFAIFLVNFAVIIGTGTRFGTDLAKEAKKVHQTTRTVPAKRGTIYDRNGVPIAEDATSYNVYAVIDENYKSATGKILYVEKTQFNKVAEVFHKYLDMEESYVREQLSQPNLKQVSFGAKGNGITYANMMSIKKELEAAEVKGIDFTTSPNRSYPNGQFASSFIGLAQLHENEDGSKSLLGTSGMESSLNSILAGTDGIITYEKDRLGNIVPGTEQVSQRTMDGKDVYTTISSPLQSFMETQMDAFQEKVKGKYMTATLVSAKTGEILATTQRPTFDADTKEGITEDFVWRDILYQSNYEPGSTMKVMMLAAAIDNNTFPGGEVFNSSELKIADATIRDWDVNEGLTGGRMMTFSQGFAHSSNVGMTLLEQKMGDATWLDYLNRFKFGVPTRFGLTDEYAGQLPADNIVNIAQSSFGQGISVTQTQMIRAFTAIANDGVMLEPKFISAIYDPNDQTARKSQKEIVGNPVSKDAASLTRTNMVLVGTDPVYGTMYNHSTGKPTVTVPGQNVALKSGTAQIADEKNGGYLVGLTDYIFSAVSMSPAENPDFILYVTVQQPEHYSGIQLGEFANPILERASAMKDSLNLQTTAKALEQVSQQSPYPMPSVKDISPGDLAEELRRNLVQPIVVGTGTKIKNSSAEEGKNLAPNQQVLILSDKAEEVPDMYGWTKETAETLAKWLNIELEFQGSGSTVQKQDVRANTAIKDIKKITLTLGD
Procedure, shortened: as §2

S. pneumoniae PBP2a/b = test: PBP competition assay with Bocillin FL; assay type: binding, Streptococcus pneumoniae; settings: S. pneumoniae R6 membranes; Bocillin FL 100 μM
Procedure, shortened: as §2

**Q.** What does the source list for `NC(=O)[C@@H]1CC[C@@H]2CN1C(=O)N2OS(=O)(=O)O` [AVI, avibactam]?
**A.** MIC (H. influenzae): 64 µg/mL (≈ 241 µM); MIC (S. pneumoniae): 256 µg/mL (≈ 965 µM); IC50 (H. influenzae PBP1a): > 121 µM; IC50 (H. influenzae PBP1b): > 121 µM; IC50 (H. influenzae PBP2): 11.3 µM; IC50 (H. influenzae PBP3a/b): > 121 µM; IC50 (H. influenzae PBP4): > 121 µM; IC50 (H. influenzae PBP5): > 121 µM; Relative binding (IC50) for PBP 1a/b (S. pneumoniae PBP1a/b): >64 µg/mL; IC50 (S. pneumoniae PBP2X): > 241 µM; Relative binding (IC50) for PBP 2a/b (S. pneumoniae PBP2a/b): >64 µg/mL
